Measurements pooled from the literature.
pEC50, pIC50: −log10 of the molar value.
Observed: cell growth or viability

Structure (SMILES) | cell line | assay | setting | measurement | result
CCC(=O)NCc1ccc(-c2cnc(C3CN(C(=O)c4ccc(NC(=O)[C@@H]5CC(C)(C)CN5)s4)C3)s2)c2ccccc12 | IMR-90 | SRB | 7 days | GI50 | > 10 µM
CC1(C)C[C@H]2[C@H]1CC[C@]1(C)CCC[C@@]2(n2cc(C(=O)Nc3ccc(Cl)cc3)nn2)C1 | HT-29 | CCK-8 | 50 µM | inhibition | 16.8%
O=c1c2cc(Cl)ccc2nc(-c2ccccc2)n1N=Cc1cccnc1 | LLC-PK1 | MTT | 72 h | pIC50 | 3.49
C=C(NC(=O)C(=C)NC(=O)c1csc(C2=N[C@@H]3c4csc(n4)[C@H]4NC(=O)c5csc(n5)[C@H]([C@](C)(O)[C@@H](C)O)NC(=O)[C@H]5CSC(=N5)/C(=C/C)NC(=O)[C@H]([C@@H](C)O)NC(=O)c5csc(n5)[C@]3(CC2)NC(=O)[C@H](C)NC(=O)C(=C)NC(=O)[C@H](C)NC(=O)[C@H]([C@@H](C)CC)N[C@@H]2C=Cc3c([C@H](C)O)cc(nc3[C@H]2O)C(=O)O[C@@H]4C)n1)C(N)=O | SQ20B |  |  | pEC50 | 6.15
CC1(C)C[C@H]2[C@H]1CC[C@]1(C)CCC[C@@]2(n2cc(C(=O)NCCN)nn2)C1 | HT-29 | CCK-8 | 10 µM | inhibition | 53.4%
O=c1c2cc(Cl)ccc2nc(-c2ccccc2)n1N=Cc1ccc2c(c1)OCO2 | LLC-PK1 | MTT | 72 h | pIC50 | 4.22
CC1(C)C[C@H]2[C@H]1CC[C@]1(C)CCC[C@@]2(n2cc(C(=O)O)nn2)C1 | HT-29 | CCK-8 | 10 µM | inhibition | < 50%
O=c1c2cc(Cl)ccc2nc(-c2ccccc2)n1N=Cc1ccc(Cl)cc1Cl | LLC-PK1 | MTT | 72 h | pIC50 | 3.58
Cc1nc(Nc2ncc(C(=O)Nc3c(C)cccc3Cl)s2)cc(N2CC[C@H](O)C2)n1 | OCI-Ly7 | ATP luminescence | 10 µM, 72 h | inhibition | 57%
